# Results collected from several papers.
# Lines come from different studies, so protocols differ.
# Target: Serine/threonine-protein kinase Chk1 (CHEK1, Homo sapiens, UniProt O14757)
# Sequence (O14757 1-476, as in one of the studies): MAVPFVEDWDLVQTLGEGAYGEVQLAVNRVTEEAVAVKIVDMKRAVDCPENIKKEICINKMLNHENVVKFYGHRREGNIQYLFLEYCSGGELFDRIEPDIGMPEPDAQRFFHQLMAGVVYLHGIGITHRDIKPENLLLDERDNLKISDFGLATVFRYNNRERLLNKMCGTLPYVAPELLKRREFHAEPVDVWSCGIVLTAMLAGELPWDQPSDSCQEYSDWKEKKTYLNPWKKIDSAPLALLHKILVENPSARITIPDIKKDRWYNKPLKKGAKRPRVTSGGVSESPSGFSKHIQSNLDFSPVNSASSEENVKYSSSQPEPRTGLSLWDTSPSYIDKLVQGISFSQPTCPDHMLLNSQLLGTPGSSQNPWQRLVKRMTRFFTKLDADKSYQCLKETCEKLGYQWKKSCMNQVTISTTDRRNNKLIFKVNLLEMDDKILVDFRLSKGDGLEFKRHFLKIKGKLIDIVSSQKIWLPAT
Structure (SMILES),observed,technique,tested at,remaining binding [%]
CCN1CCN(Cc2ccc(C(=O)Nc3ccc(C)c(Oc4ccc5c(c4)CC(=O)N5)c3)cc2C(F)(F)F)CC1,binding,competition with immobilised ligand,1 µM,100
O=C(Nc1c[nH]nc1C(=O)NC1CCNCC1)c1cc(F)cc(F)c1,binding,competition with immobilised ligand,1 µM,100
O=C(NCCCN1CCOCC1)c1ccc(Nc2nccc(-c3cc4ccccc4s3)n2)cc1,binding,competition with immobilised ligand,1 µM,100
c1cnn2ncc(-c3ccnc(N4CCC45COC5)n3)c2c1,binding,,1 µM,89
CN(C)C(=O)Cn1cc(-c2nc([C@@](C)(c3ccc(-c4cnc(N)nc4)cc3)C3CC3)no2)cn1,cell-free assay,competition with immobilised ligand,1 µM,85
FC(F)(F)Oc1cccc(-c2cnc3ccc(-c4ccncc4)nn23)c1,cell-free assay,competition with immobilised ligand,5 µM,100
CNC(=O)c1ccc(Nc2ncc(C(F)(F)F)c(NCc3nccnc3N(C)S(C)(=O)=O)n2)cc1,cell-free assay,competition with immobilised ligand,0.1 µM,100
O=C(c1ccc(Nc2nccc(-c3cc4ccccc4s3)n2)cc1)N1CCC(N2CCCC2)CC1,binding,competition with immobilised ligand,1 µM,100
CN(CCCC(F)(F)F)c1nccc(-c2cnn3ncccc23)n1,binding,,1 µM,100
Cc1cc(-n2nc(Cc3cc(F)cc(C(F)(F)F)c3)nc2C)ccc1C(N)=O,cell-free assay,competition with immobilised ligand,1 µM,100
CC1CCCN1c1nccc(-c2cnn3ncccc23)n1 (stereo not drawn),binding,,1 µM,99
CC(C)CC(=O)N1CCc2nc(-c3ccc(Br)cc3)nc(N(C)Cc3ccccc3)c2C1,cell-free assay,competition with immobilised ligand,0.1 µM,100
CC(C)(C)c1ccc(-c2nc(CBr)nn2-c2cccc(O)c2)cc1,cell-free assay,competition with immobilised ligand,10 µM,86
O=C(NCCCN1CCOCC1)c1ccc(Nc2ncc(Cl)c(-c3ccc(Cl)s3)n2)cc1,binding,competition with immobilised ligand,1 µM,57
Cc1cc(C)c(-n2ccn3nc(-c4cccnc4)cc23)cc1NC(=O)c1cc(C#N)cc(S(F)(F)(F)(F)F)c1,cell-free assay,competition with immobilised ligand,0.1 µM,86
Nc1ncc2c(n1)-c1c([nH]c3ccc(C#CC4CC4)cc13)CCCC2,binding,competition with immobilised ligand,1 µM,97
C[C@H]1CCN(c2nccc(-c3cnn4ncccc34)n2)C1,binding,,1 µM,76
CCc1ccccc1C(=O)Nc1n[nH]c2c(C)c(F)c(C3C(C#N)=C(C)N(C)C(C)=C3C#N)cc12,cell-free assay,competition with immobilised ligand,1 µM,91
COc1ccnn2ncc(-c3ccnc(N(C)C)n3)c12,binding,,1 µM,94
C[C@@H]1CN(c2ccc3ncc(-c4ccc5[nH]nc(C6CC6)c5c4)n3n2)C[C@H](C)O1,binding,competition with immobilised ligand,50 nM,91
N[C@H]1CCN(c2nccc(-c3cnn4ncccc34)n2)C1,binding,,1 µM,100
COc1cnc(Nc2cccc(S(N)(=O)=O)c2)nc1N1CCN(c2ccccc2)C(=O)C1,binding,competition with immobilised ligand,1 µM,100
CN(C)c1nccc(-c2cnn3ncccc23)n1,binding,,1 µM,100
O=C(NCCCC1CCCCC1)c1ccc(CNC(=O)c2cnn(-c3ccccc3)c2C(F)(F)F)cc1,cell-free assay,competition with immobilised ligand,0.1 µM,100
